Assays:
MAP kinase p38 [1] = biological target: T1, MAP kinase p38 (Homo sapiens, UniProt O15264+Q15759+Q16539+P53778); assay: In vitro inhibition of cytokine IL-6 release by human […]; assay type: functional
Summary of the method: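 PBMC isolated from buffy coats, 5×10^5 cells/mL in RPMI1640 plus 2% FCS, glutamine and antibiotics. Compound added 30 min before LPS; culture 6 h. Supernatant IL-6 or IL-8 quantified by ELISA kits.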

Mus musculus [2] = organism: Mus musculus; assay: Inhibition of ear swelling induced by oxazolone induced murine allergic contact dermatitis model at 0.5 mg/ear at 72 hr; assay type: functional
Summary of the method: (§1)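 Groups of six female inbred BALB/cABOM mice (18–21 g) were sensitized with oxazolone on the clipped abdomen 7 days before right-ear challenge. Compound in acetone (20 μL) or vehicle was applied once, 30 min after challenge. Ear swelling (right minus left ear thickness) was read at 24, 48 and 72 h. Values are mean % inhibition ± SEM of four or five experiments.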

Homo sapiens [3] = organism: Homo sapiens; assay: In vitro inhibition of cytokine IL-12 release by human […]; assay type: functional
Summary of the method: (§2)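 Human PBMC were isolated from buffy coats and diluted 1:1 in saline. Cells were held at 5×10^5 cells/mL in RPMI1640 with 2 mM glutamine and penicillin/streptomycin, then preincubated 30 min with compound. IL-12: 2% FCS, IFN-γ 95 ng/mL for 18 h, then LPS for 24 h. IL-2 and IFN-γ: 10% FCS, phytohemagglutinin for 48 h. Supernatant cytokine measured by sandwich ELISA.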

Mus musculus [4] = organism: Mus musculus; assay: Inhibition of ear swelling in oxazolone-induced murine allergic contact dermatitis at 0.5 mg/ear at 24 hr; assay type: functional; summary of the method: as §1
[5] = biological target: T2, Myeloperoxidase (Mus musculus) (UniProt P11247); assay: Inhibition of myeloperoxidase (MPO) activity induced by oxazolone in murine allergic contact dermatitis model at 0.5 mg/ear at 72 hr (in vivo)
T2 sequence (whole entry): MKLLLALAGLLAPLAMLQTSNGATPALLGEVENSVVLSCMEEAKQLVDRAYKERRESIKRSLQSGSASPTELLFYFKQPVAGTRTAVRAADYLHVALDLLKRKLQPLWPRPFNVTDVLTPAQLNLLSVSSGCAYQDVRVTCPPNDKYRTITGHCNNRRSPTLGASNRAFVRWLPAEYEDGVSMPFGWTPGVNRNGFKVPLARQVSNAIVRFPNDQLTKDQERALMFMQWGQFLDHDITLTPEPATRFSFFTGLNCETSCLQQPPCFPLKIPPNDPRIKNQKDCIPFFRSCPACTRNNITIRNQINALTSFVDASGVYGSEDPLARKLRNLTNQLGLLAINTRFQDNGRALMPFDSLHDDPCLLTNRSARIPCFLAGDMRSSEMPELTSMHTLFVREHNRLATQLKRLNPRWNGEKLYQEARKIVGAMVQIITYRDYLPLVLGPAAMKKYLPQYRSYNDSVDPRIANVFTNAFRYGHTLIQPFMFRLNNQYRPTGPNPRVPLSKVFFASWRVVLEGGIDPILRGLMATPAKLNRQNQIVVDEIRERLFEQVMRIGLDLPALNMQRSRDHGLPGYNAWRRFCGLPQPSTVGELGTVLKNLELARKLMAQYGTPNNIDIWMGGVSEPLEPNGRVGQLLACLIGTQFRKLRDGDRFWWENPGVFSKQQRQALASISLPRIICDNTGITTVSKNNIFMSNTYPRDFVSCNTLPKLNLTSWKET

[6] = biological target: T3, Mitogen-activated protein kinase 14 (Homo sapiens, UniProt Q16539); assay: Inhibition of Mitogen-activated protein kinase p38 alpha at 1 uM
T3 sequence (Q16539 whole entry, canonical isoform): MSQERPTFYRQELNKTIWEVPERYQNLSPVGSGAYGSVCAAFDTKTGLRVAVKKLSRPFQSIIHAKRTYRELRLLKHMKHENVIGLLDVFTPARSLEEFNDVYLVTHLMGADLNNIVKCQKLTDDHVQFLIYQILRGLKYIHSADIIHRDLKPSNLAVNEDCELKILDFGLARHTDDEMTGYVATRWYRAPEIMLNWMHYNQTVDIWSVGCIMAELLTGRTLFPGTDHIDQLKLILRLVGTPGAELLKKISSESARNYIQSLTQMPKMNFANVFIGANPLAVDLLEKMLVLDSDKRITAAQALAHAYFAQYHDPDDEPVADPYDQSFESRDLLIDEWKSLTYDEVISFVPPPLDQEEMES
Summary of the method: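 FLAG-tagged p38α cDNA was transfected into COS-1 cells. Kinase activity of the expressed isoform was measured with compound at 1 μM.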

MAP kinase p38 [7] = biological target: T1, MAP kinase p38; assay: In vitro inhibition of IL1-beta release from LPS stimulated human peripheral blood mononuclear cells.; assay type: functional
Summary of the method: (§3)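 Human PBMC from buffy coats (Lymphoprep), 5×10^5 cells/mL in RPMI1640 with 2% FCS, glutamine, penicillin/streptomycin; 30 min preincubation with compound, then LPS stimulation, 18 h at 37 °C, 5% CO2.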

Mus musculus [8] = assay: Inhibition of ear swelling induced by 12-O-tetradecanoylphorbol-13-acetate (TPA) in murine chronic irritative contact dermatitis model at 0.5 mg/ear (in vivo); assay type: functional
Summary of the method: (§4)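 Murine TPA-induced chronic irritative ear dermatitis, with compound given topically per ear. Ear swelling and ear weight were determined 5 h after the last application. Values are mean % inhibition ± SEM of three to five experiments.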

[9] = biological target: Mitogen-activated protein kinase; ERK1/ERK2 (Homo sapiens) (UniProt P27361+P28482); assay: Inhibition of Mitogen-activated protein kinase 3/Mitogen-activated protein kinase 1 (ERK) at 10 uM; assay type: protein assay
Mitogen-activated protein kinase; ERK1/ERK2 (Homo sapiens), sequence (P27361 whole entry, looked up): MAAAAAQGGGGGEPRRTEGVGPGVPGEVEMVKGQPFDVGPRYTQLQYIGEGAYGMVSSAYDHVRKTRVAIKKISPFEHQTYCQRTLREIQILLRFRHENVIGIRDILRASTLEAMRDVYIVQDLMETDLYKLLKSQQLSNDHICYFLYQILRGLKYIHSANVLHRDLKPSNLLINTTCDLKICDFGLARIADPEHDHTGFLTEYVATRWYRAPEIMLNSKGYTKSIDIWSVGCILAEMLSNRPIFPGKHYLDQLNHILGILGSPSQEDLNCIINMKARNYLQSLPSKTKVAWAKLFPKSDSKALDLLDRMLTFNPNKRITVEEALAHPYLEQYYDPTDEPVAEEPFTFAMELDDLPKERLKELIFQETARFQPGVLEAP
Mitogen-activated protein kinase; ERK1/ERK2 (Homo sapiens), sequence (P28482 whole entry, looked up): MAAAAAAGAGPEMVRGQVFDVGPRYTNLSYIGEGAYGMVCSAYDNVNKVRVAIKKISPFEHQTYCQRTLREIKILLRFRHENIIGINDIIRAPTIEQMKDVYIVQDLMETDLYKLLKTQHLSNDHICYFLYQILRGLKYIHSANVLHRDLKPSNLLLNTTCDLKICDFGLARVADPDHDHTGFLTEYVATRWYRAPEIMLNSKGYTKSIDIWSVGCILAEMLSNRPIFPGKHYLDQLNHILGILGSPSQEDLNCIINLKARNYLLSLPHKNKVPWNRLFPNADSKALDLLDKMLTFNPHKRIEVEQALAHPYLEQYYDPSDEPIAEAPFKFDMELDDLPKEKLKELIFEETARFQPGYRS
Summary of the method: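 MCF-7 cells stimulated with EGF; ERK1/2 activity measured with a modified cell-signalling ERK1/2 kinase kit in presence of compound.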

[10] = biological target: T4, Mitogen-activated protein kinase 12 (Homo sapiens) (UniProt P53778); assay: Inhibition of Mitogen-activated protein kinase p38 gamma at 1 uM
T4 sequence (whole entry): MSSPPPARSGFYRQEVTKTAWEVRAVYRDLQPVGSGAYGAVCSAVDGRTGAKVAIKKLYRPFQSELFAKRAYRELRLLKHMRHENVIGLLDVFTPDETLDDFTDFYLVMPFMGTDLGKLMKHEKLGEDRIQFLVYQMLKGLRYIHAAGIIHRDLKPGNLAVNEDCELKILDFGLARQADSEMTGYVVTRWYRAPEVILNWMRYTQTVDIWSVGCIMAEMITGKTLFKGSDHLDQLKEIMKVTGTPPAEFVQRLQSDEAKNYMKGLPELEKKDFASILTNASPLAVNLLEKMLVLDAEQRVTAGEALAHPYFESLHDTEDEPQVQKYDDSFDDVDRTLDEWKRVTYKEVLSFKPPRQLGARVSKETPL
Summary of the method: (§5)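 FLAG-tagged p38 isoform cDNA (β2, γ or δ) transfected into COS-1 cells; kinase activity of the expressed isoform measured with compound at 1 μM.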

Homo sapiens [11] = organism: Homo sapiens; assay: In vitro inhibition of gamma-interferon release by human […]; assay type: functional; summary of the method: as §2
[12] = biological target: T2, Myeloperoxidase (Mus musculus); assay: Inhibition of myeloperoxidase (MPO) activity induced by TPA in murine chronic irritative contact dermatitis model at 0.5 mg/ear (in vivo); assay type: organism-based
[13] = biological target: T3, Mitogen-activated protein kinase 14; assay: In vitro inhibitory activity determined against human mitogen-activated protein kinase p38 alpha
Mus musculus [14] = organism: Mus musculus; assay: Inhibition of ear swelling induced by oxazolone induced murine allergic contact dermatitis model at 0.5 mg/ear at 48 hr; assay type: functional; summary of the method: as §1
Homo sapiens [15] = organism: Homo sapiens; assay: In vitro inhibition of cytokine IL-2 release by human […]; assay type: functional; summary of the method: as §2
[16] = biological target: Mitogen-activated protein kinase 8 (Homo sapiens) (UniProt P45983); assay: Inhibition of c-Jun N-terminal kinase 1 at 10 uM
Mitogen-activated protein kinase 8 (Homo sapiens), sequence (P45983 whole entry): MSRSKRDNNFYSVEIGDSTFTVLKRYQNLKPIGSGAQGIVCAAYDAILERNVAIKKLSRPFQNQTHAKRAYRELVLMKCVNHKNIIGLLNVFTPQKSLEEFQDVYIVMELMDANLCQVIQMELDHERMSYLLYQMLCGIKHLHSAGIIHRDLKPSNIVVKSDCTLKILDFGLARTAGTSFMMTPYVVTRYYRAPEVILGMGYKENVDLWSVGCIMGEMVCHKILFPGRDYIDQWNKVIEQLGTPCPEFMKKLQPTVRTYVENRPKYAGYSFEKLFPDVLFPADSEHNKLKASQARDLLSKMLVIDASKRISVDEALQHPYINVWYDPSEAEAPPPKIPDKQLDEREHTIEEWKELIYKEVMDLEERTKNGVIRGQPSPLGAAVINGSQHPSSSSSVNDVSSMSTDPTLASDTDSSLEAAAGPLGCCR
Summary of the method: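 JNK1 activity from UV-stimulated MCF-7 cells, measured with a JNK1 kinase kit in presence of compound.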

MAP kinase p38 [17] = biological target: T1, MAP kinase p38; assay: In vitro inhibition of TNF-alpha release from LPS stimulated human peripheral blood mononuclear cells.; assay type: functional; summary of the method: as §3
MAP kinase p38 [18] = biological target: T1, MAP kinase p38; assay: In vitro inhibition of cytokine IL-8 release by human peripheral blood mononuclear cells
Mus musculus [19] = assay: Inhibition of ear weight induced by 12-O-tetradecanoylphorbol-13-acetate (TPA) in murine chronic irritative contact dermatitis model at 0.5 mg/ear (in vivo); assay type: functional; summary of the method: as §4
[20] = biological target: Mitogen-activated protein kinase 11 (Homo sapiens) (UniProt Q15759); assay: Inhibition of Mitogen-activated protein kinase p38 beta at 1 uM; summary of the method: as §5
Mitogen-activated protein kinase 11 (Homo sapiens), sequence (Q15759 whole entry): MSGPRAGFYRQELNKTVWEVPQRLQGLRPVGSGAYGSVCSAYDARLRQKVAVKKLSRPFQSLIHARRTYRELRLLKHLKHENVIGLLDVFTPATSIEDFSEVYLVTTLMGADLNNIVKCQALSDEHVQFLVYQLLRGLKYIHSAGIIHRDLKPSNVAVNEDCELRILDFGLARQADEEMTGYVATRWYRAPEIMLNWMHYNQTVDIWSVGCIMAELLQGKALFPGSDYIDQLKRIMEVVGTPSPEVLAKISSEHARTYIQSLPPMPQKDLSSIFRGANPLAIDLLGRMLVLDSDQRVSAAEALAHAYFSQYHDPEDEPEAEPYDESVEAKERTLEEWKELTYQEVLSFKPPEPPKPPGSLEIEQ

MAP kinase p38 [21] = biological target: T1, MAP kinase p38; assay: In vitro inhibition of cytokine IL-10 release by human […]; assay type: functional
Summary of the method: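 Buffy-coat PBMC at 5×10^5 cells/mL in RPMI1640 with 10% FCS, glutamine, antibiotics; 30 min compound preincubation, then phytohemagglutinin stimulation and 48 h incubation.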

[22] = biological target: T5, Mitogen-activated protein kinase 13 (Homo sapiens) (UniProt O15264); assay: Inhibition of Mitogen-activated protein kinase p38 delta at 1 uM; summary of the method: as §5
T5 sequence (whole entry): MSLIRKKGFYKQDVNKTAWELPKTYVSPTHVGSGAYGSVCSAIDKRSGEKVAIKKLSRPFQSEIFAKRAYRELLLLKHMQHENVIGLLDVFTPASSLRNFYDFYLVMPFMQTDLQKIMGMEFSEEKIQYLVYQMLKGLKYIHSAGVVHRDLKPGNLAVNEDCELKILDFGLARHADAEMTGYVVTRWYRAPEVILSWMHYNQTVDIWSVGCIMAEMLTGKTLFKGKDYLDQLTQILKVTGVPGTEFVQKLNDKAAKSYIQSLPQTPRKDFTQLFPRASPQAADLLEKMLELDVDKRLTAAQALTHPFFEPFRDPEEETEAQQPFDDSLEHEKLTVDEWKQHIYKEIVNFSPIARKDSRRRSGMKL

Mus musculus [23] = assay: Inhibition of ear swelling in oxazolone induced murine allergic contact dermatitis model at 0.5 mg/ear at 48 hr (in vivo); assay type: functional; summary of the method: as §1
Mus musculus [24] = assay: Inhibition of ear swelling in oxazolone induced murine allergic contact dermatitis model at 0.5 mg/ear at 72 hr (in vivo); assay type: functional; summary of the method: as §1
Mus musculus [25] = assay: Inhibition of ear swelling in oxazolone-induced murine allergic contact dermatitis at 0.5 mg/ear at 24 hr (in vivo); assay type: functional; summary of the method: as §1
[26] = biological target: T2, Myeloperoxidase (Mus musculus); assay: Inhibition of myeloperoxidase (MPO) activity induced by oxazolone in murine allergic contact dermatitis model at 0.001 mg/ear at 24 hr (in vivo); assay type: organism-based
Mus musculus [27] = assay: Inhibition of ear swelling induced by oxazolone in murine allergic contact dermatitis model at 0.001 mg/ear at 72 hr (in vivo); assay type: functional; summary of the method: as §1
Mus musculus [28] = assay: Inhibition of ear swelling induced by oxazolone in murine allergic contact dermatitis model at 0.001 mg/ear at 24 hr (in vivo); assay type: functional; summary of the method: as §1
Mus musculus [29] = assay: Inhibition of ear swelling induced by oxazolone in murine allergic contact dermatitis model at 0.5 mg/ear at 48 hr (in vivo)

Structure (SMILES)	IC50 (MAP kinase p38 [1]) [nM]	IC50 (Homo sapiens [3]) [nM]	inhibition [5] [%]	inhibition [6] [%]	IC50 (MAP kinase p38 [7]) [nM]	Inhibition (Mus musculus [8]) [%]	inhibition [9] [%]	inhibition [10] [%]	IC50 (Homo sapiens [11]) [nM]	inhibition [12] [%]	IC50 [13] [nM]	IC50 (Homo sapiens [15]) [nM]	IC50 (MAP kinase p38 [17]) [nM]	IC50 (MAP kinase p38 [18]) [nM]	Inhibition (Mus musculus [19]) [%]	inhibition [20] [%]	IC50 (MAP kinase p38 [21]) [nM]	inhibition [22] [%]	also measured
Cc1ccccc1C(=O)c1ccc(Nc2ccc(Br)cc2N)cc1Cl	17	> 1000	56	82	30	27	0	0	> 1000	79	39	> 1000	5	4	34	93	74	0	Inhibition (Mus musculus [2]): 46%; Inhibition (Mus musculus [4]): 35%; Inhibition (Mus musculus [14]): 38%; inhibition [16]: 0%
Cc1ccccc1C(=O)c1ccc(Nc2ccccc2N)cc1Cl	18	> 1000	56	88	14	37	20	0	> 1000	73	10	> 1000	6	6	27	93	12	8	Inhibition (Mus musculus [23]): 46%; Inhibition (Mus musculus [24]): 46%; Inhibition (Mus musculus [25]): 43%
CCCCO[C@]1(C(=O)CO)CCC2C3CCC4=CC(=O)CCC4(C)C3C(O)CC21C (some centres not stated)	–	–	–	–	–	–	–	–	–	–	–	–	–	–	–	–	–	–	inhibition [26]: 41%; Inhibition (Mus musculus [27]): 55%; Inhibition (Mus musculus [28]): 43%; Inhibition (Mus musculus [29]): 55%

Source: ChEMBL document CHEMBL1145938, “Synthesis and structure-activity relationship of aminobenzophenones. A novel class of p38 MAP kinase inhibitors with high antiinflammatory activity” (J Med Chem, 2003)
